From publication PMC7490575 (Molecular Diversity, 2020) come the findings set out here.

Assay [1] relates to A/Puerto Rico/8/34 (H1N1) influenza virus. Nature of the assay: Cell protection assay, influenza virus in MDCK cells. The assay is classed as cell-based, influenza virus A/PR/8/34 (H1N1).
Assay [2] deals with Coxsackie B3 virus. Put plainly: Cell protection assay, Coxsackie B3 virus in Vero cells. The assay is classed as cell-based, coxsackievirus B3. The gist of the method:
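Confluent Vero monolayers given test compound, infected with Coxsackie B3 (m.o.i. 0.01), held 48 h at 36 °C, 5% CO2. Viability read by MTT (OD 540 nm) against virus-only wells; IC50 is 50% cell protection. […] SI = CC50/IC50.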

For `O=c1[nH]c(=O)n(CCCc2cn([C@@H]3O[C@H](CO)[C@@H](O)[C@H]3O)nn2)c2ccccc12` [Compound 4h, N1-{[1-(β-D-ribofuranosyl)-1H-1,2,3-triazol-4-yl]propyl}-2,4(1H,3H)-quinazolinedione], the “antiviral activity against influenza virus A/PR/8/34 (H1N1), in words” value (shortened to “antiviral activity … (H1N1), in words”) in assay [1] is “antiviral activity was demonstrated”.

For `Cc1[nH]c(=O)[nH]c(=O)c1Cc1cn([C@@H]2O[C@H](CO)[C@@H](O)[C@H]2O)nn1` [Compound 8m, 6-Methyl-5-{[1-(β-D-ribofuranosyl)-1H-1,2,3-triazol-4-yl]methyl}-2,4(1H,3H)-pyrimidinedione], the “antiviral activity … (H1N1), in words” value in assay [1] is on record as “antiviral activity was demonstrated”.

For `Cc1[nH]c(=O)[nH]c(=O)c1CCCc1cn([C@@H]2O[C@H](CO)[C@@H](O)[C@H]2O)nn1` [Compound 8n, 6-Methyl-5-{[1-(β-D-ribofuranosyl)-1H-1,2,3-triazol-4-yl]propyl}-2,4(1H,3H)-pyrimidine-dione], the “antiviral activity … (H1N1), in words” value in assay [1] is “antiviral activity was demonstrated”.

With `Cc1[nH]c(=O)[nH]c(=O)c1CCCCc1cn([C@@H]2O[C@H](CO)[C@@H](O)[C@H]2O)nn1` [Compound 8o, 6-Methyl-5-{[1-(β-D-ribofuranosyl)-1H-1,2,3-triazol-4-yl]butyl}-2,4(1H,3H)-pyrimidinedione], the “antiviral activity … (H1N1), in words” value in assay [1] is “completely inactive”.

As to `NC(=O)c1ncn([C@@H]2O[C@H](CO)[C@@H](O)[C@H]2O)n1` [Ribavirin, 1-β-D-ribofuranosyl-1,2,4-triazole-3-carboxamide], in assay [2], the “antiviral activity against Coxsackie B3 virus, in words” value was “inactive”.
